Columns and labels:
HCT-116 [1] = assay: Induction of apoptosis in human HCT116 cells assessed as upregulation of BAX expression measured after 24 hrs by Western blot analysis; format: functional, cell-based
Method in brief: (§1)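 HCT-116 cells treated at 0.25, 0.5 and 1 μM for 24 h, lysed in RIPA buffer with PMSF. Proteins separated by SDS-PAGE (8% or 10%), transferred to PVDF and probed with primary antibodies and HRP secondaries. β-actin served as internal control; bands quantified as bar graphs.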

HCT-116 [2] = assay: Induction of apoptosis in human HCT116 cells assessed as increase in cleaved caspase-3 protein level measured after 24 hrs by Western blot analysis; format: functional, cell-based; method in brief: as §1
HCT-116 [3] = assay: Cell cycle arrest in human HCT116 cells assessed as accumulation at G1 phase at 0.25 uM measured after 24 hrs by propidium iodide staining based flow cytometry analysis (reference value: 42.01 %); format: functional
HCT-116 [4] = assay: Induction of apoptosis in human HCT116 cells assessed as viable cells at 0.5 uM measured after 24 hrs by annexin-v-FITC/propidium iodide staining based FACScan flow cytometry analysis (reference value: 78.5 %); format: functional; settings: HCT-116, 24 h, read-out: Activity
HCT-116 [5] = assay: Induction of apoptosis in human HCT116 cells assessed as increase in cleaved caspase-9 protein level measured after 24 hrs by Western blot analysis; format: functional, cell-based; method in brief: as §1
HCT-116 [6] = assay: Cell cycle arrest in human HCT116 cells assessed as accumulation at G2 phase at 1 uM measured after 24 hrs by propidium iodide staining based flow cytometry analysis (reference value: 7.86 %); format: functional
Huh-7 = assay: Antiproliferative activity against human HuH7 cells assessed as reduction in cell viability after 48 hrs by MTT assay; format: functional, cell-based; settings: Huh-7, 48 h
HCT-116 [7] = assay: Cell cycle arrest in human HCT116 cells assessed as accumulation at G1 phase at 1 uM measured after 24 hrs by propidium iodide staining based flow cytometry analysis (reference value: 42.01 %); format: functional
HCT-116 [8] = assay: Induction of apoptosis in human HCT116 cells assessed as necrotic cells at 0.5 uM measured after 24 hrs by annexin-v-FITC/propidium iodide staining based FACScan flow cytometry analysis (reference value: 1.87 %); format: functional
[9] = target: T1, Phosphatidylinositol 4,5-bisphosphate 3-kinase catalytic subunit alpha isoform (Homo sapiens, UniProt P42336); assay: Inhibition of PI3K-alpha in human HCT116 cells assessed as decrease in phosphorylated Akt protein expression level measured after 24 hrs by Western blot analysis; format: cell-based
T1 sequence (P42336 whole entry, canonical isoform): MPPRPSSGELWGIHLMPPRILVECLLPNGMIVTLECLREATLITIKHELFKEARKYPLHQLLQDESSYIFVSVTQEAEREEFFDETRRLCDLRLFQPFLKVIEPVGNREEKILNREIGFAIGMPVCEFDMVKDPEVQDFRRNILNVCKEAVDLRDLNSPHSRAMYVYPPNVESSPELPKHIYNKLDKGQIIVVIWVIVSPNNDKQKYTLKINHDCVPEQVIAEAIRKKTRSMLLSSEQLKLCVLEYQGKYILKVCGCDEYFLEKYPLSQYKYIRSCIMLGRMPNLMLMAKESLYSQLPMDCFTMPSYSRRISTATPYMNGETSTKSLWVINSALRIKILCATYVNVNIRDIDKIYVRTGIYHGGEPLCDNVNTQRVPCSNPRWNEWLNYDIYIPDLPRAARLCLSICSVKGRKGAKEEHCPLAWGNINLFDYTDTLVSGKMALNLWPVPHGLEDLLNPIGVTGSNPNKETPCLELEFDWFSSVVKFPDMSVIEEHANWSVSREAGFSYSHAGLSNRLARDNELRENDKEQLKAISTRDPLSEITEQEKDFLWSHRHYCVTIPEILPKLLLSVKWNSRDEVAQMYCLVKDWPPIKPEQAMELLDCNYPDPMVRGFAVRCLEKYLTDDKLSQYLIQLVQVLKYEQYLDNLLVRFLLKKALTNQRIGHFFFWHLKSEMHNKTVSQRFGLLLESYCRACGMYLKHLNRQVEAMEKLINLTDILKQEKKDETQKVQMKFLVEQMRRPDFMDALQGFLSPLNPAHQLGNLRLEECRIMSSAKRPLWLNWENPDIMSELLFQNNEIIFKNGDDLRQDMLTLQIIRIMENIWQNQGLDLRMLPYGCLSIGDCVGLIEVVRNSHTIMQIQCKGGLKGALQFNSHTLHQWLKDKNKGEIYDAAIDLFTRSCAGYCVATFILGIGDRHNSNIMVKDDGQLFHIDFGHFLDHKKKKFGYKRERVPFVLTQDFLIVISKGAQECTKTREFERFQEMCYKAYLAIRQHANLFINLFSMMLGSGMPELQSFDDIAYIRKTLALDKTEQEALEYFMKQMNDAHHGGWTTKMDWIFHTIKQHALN
Method in brief: (§2)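 HCT-116 cells exposed for 24 h at 0.25, 0.5 and 1 μM, lysed in RIPA buffer, and analysed by SDS-PAGE/PVDF Western blot for p-Akt (Ser473) and p-S6K. β-actin internal control; densitometry mean ± SEM, n = 3.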

HCT-116 [10] = assay: Cell cycle arrest in human HCT116 cells assessed as accumulation at G1 phase at 0.5 uM measured after 24 hrs by propidium iodide staining based flow cytometry analysis (reference value: 42.01 %); format: functional
HCT-116 [11] = assay: Induction of apoptosis in human HCT116 cells assessed as early apoptotic cells at 1 uM measured after 24 hrs by annexin-v-FITC/propidium iodide staining based FACScan flow cytometry analysis (reference value: 10.0 %); format: functional
HL-60 = assay: Antiproliferative activity against human HL60 cells assessed as reduction in cell viability after 48 hrs by MTT assay; format: functional, cell-based; settings: HL-60, 48 h
HCT-116 [12] = assay: Induction of apoptosis in human HCT116 cells assessed as viable cells at 0.25 uM measured after 24 hrs by annexin-v-FITC/propidium iodide staining based FACScan flow cytometry analysis (reference value: 78.5 %); format: functional; settings: HCT-116, 24 h, read-out: Activity
HCT-116 [13] = assay: Induction of apoptosis in human HCT116 cells assessed as late apoptotic cells at 0.5 uM measured after 24 hrs by annexin-v-FITC/propidium iodide staining based FACScan flow cytometry analysis (reference value: 9.61 %); format: functional
HCT-116 [14] = assay: Induction of apoptosis in human HCT116 cells assessed as late apoptotic cells at 1 uM measured after 24 hrs by annexin-v-FITC/propidium iodide staining based FACScan flow cytometry analysis (reference value: 9.61 %); format: functional
[15] = target: T1, Phosphatidylinositol 4,5-bisphosphate 3-kinase catalytic subunit alpha isoform; assay: Inhibition of PI3K-alpha in human HCT116 cells assessed as decrease in phosphorylated S6K protein expression level measured after 24 hrs by Western blot analysis; format: cell-based; method in brief: as §2
HCT-116 [16] = assay: Induction of apoptosis in human HCT116 cells assessed as decrease in Bcl-2 protein level measured after 24 hrs by Western blot analysis; format: functional, cell-based; method in brief: as §1
[17] = Cytotoxicity against human 293T cells; format: cell-based; settings: HEK-293T cells
[18] = target: Phosphatidylinositol 4,5-bisphosphate 3-kinase catalytic subunit gamma isoform (Homo sapiens, UniProt P48736); assay: Inhibition of PI3Kgamma (unknown origin) using diC8-PI(4,5)P2 as substrate incubated for 3 hrs in presence of ATP by fluorescence polarization assay
Sequence of Phosphatidylinositol 4,5-bisphosphate 3-kinase catalytic subunit gamma isoform (P48736 whole entry, canonical isoform): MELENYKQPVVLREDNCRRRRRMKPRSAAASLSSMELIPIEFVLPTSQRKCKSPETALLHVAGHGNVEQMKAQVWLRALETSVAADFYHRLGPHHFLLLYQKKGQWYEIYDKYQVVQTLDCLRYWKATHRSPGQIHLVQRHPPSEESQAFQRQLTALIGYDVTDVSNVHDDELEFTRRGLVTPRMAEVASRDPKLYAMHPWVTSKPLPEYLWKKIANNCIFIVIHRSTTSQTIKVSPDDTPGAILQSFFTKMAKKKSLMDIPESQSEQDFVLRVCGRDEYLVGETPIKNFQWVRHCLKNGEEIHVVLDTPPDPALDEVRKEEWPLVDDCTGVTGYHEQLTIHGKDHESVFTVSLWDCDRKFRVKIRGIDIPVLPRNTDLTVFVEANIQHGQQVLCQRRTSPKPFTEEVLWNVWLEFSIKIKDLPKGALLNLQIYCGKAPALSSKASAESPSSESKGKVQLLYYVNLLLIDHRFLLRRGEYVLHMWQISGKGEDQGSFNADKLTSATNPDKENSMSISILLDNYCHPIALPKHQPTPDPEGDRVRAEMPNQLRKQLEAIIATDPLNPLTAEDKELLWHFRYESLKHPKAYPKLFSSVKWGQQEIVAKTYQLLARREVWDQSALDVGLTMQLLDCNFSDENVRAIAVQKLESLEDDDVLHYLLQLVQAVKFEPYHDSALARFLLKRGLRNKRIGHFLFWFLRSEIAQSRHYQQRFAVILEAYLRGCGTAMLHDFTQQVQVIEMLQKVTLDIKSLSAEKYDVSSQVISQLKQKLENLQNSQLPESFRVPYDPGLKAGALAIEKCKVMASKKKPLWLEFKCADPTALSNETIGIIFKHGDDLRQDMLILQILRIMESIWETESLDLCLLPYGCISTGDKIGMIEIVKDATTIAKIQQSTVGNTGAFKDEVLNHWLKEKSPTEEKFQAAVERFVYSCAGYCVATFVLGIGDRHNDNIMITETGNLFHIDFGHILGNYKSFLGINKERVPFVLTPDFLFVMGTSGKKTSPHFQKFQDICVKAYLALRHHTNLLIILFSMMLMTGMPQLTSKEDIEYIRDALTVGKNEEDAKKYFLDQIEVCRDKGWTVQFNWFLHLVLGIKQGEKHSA
Method in brief: (§3)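 Fluorescence polarization competition assay, 10 μL reactions at pH 7: 2.5 mM MgCl₂, 5 mM HEPES, ATP, 10 mM DTT, 50 ng PI3K isoform, diC8-PI(4,5)P2 substrate. After 3 h at room temperature, reactions were chelator-quenched. Phosphoinositide binding protein and fluorophore-labelled tracer were added, then 1 h dark equilibration and polarization read.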

A549 = assay: Antiproliferative activity against human A549 cells assessed as reduction in cell viability after 48 hrs by MTT assay; format: functional, cell-based; settings: A549, 48 h
HCT-116 [19] = assay: Antitumour activity against human HCT116 cells xenografted in nude mouse assessed as tumour growth inhibition at 10 mg/kg, ig administered every 3 days for 3 weeks and measured after 3 weeks relative to control; format: functional; settings: HCT-116, po, read-out: TGI
Method in brief: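 HCT-116 cells (5 × 10^6 per animal) injected into right flank of nude mice; at ~100 mm³ tumours, randomized into groups of 6. Dosed 10 mg/kg in 5% CMC-Na intragastrically every three days for three weeks; vehicle control 5% CMC-Na. Body weight and tumour size recorded every three days, volume = 0.5 × length × width²; tumours excised and weighed at end. Mean ± SD.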

[20] = target: Phosphatidylinositol 4,5-bisphosphate 3-kinase catalytic subunit beta isoform (Homo sapiens, UniProt P42338); assay: Inhibition of PI3Kbeta (unknown origin) using diC8-PI(4,5)P2 as substrate incubated for 3 hrs in presence of ATP by fluorescence polarization assay; method in brief: as §3
Sequence of Phosphatidylinositol 4,5-bisphosphate 3-kinase catalytic subunit beta isoform (P42338 whole entry, canonical isoform): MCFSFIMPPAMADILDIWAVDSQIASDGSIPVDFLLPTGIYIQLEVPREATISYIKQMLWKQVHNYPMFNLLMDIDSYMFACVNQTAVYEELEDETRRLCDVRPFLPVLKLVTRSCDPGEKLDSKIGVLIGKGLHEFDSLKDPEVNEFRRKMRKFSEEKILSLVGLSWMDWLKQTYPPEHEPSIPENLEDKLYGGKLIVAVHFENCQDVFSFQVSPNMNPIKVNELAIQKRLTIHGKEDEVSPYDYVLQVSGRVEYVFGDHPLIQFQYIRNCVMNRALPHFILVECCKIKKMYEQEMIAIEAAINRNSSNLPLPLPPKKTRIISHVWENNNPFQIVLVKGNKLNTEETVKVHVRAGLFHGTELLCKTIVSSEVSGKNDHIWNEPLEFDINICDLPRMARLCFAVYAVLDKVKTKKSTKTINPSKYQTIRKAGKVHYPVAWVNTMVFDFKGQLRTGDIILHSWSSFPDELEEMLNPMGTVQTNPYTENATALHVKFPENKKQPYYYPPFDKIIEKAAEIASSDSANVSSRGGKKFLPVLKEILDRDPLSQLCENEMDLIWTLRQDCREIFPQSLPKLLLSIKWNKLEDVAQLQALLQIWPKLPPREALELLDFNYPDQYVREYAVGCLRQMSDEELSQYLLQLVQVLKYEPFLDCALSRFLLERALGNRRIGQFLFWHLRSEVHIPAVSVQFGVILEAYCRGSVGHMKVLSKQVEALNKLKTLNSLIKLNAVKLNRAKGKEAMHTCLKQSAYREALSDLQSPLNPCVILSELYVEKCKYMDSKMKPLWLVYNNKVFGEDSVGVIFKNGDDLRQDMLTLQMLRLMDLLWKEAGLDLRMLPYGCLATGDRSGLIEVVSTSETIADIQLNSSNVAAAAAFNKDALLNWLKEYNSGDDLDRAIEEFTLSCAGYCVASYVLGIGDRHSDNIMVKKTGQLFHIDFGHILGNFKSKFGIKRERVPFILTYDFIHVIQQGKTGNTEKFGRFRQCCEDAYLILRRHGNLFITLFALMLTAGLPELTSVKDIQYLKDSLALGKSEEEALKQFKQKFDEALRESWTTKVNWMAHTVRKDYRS

- IC50 (Huh-7): 90 nM
- inhibition [9]: Dose-dependent effect
- IC50 (HL-60): 60 nM
- inhibition [15]: Dose-dependent effect
- IC50 [18]: 81 nM
- IC50 (A549): 60 nM
- IC50 [20]: 120 nM
SMILES: O=c1oc2ccccc2c2nn(CN3CCN(S(=O)(=O)c4ccc(Cl)c([N+](=O)[O-])c4)CC3)cc12
- Activity (HCT-116 [1]): Dose-dependent effect
- Activity (HCT-116 [2]): Dose-dependent effect
- Activity (HCT-116 [3]): 46.87%
- viability at 0.5 µM (HCT-116 [4]): 46%
- Activity (HCT-116 [5]): Dose-dependent effect
- Activity (HCT-116 [6]): 8.09%
- Activity (HCT-116 [7]): 58.13%
- Activity (HCT-116 [8]): 6.04%
- Activity (HCT-116 [10]): 50.95%
- Activity (HCT-116 [11]): 25.5%
- viability at 0.25 µM (HCT-116 [12]): 56%
- Activity (HCT-116 [13]): 30.8%
- Activity (HCT-116 [14]): 36.9%
- Activity (HCT-116 [16]): Dose-dependent effect
- CC50 [17]: 386 µM
- inhibition in vivo at 10 mg/kg (HCT-116 [19]): 66.4%

— ChEMBL document CHEMBL4359902, “Development of novel chromeno[4,3-c]pyrazol-4(2H)-one derivates bearing sulfonylpiperazine as antitumor inhibitors targeting PI3Kα” (Eur J Med Chem, 2019)
